Reference: ChEMBL document CHEMBL1157746, “Function-oriented synthesis of simplified caprazamycins: discovery of oxazolidine-containing uridine derivatives as antibacterial agents against drug-resistant bacteria” (J Med Chem, 2010)
In brackets after ≈: the same amount, converted by molar mass.

How the values were obtained:
[1] = tested on: Staphylococcus aureus; assay: Antibacterial activity against methicillin-sensitive Staphylococcus aureus ATCC 29213 after 20 hrs by two fold microdilution broth method; assay type: functional; details: ATCC 29213, 20 h
Outline: (§1)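 NCCLS-recommended broth microdilution in cation-adjusted Mueller-Hinton broth; serial 2-fold compound dilutions; each well inoculated with 5×10⁴ CFU in 0.1 mL; incubated 35 °C for 20 h, then MIC (μg/mL) scored.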

[2] = tested on: Enterococcus faecium; assay: Antibacterial activity against Enterococcus faecium ATCC 19434 after 20 hrs by two fold microdilution broth method; assay type: functional; details: ATCC 19434, 20 h; outline: as §1
[3] = biological target: T1, Phospho-N-acetylmuramoyl-pentapeptide-transferase (Bacillus subtilis (strain 168), UniProt Q03521); assay: Inhibition of Bacillus subtilis MraY after 30 mins using UDP-MurNAc-pentapeptide as substrate
T1 sequence (Q03521 whole entry): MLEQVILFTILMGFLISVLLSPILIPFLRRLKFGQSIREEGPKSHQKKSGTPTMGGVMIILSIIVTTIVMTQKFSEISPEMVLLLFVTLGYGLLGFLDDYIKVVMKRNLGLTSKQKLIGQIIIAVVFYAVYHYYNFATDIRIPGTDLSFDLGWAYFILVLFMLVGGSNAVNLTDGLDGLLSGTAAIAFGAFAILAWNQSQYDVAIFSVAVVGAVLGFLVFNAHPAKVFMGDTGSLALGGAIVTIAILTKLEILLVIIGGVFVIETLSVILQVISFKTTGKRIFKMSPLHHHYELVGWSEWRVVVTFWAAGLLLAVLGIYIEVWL

[4] = tested on: Staphylococcus aureus; assay: Antibacterial activity against methicillin-resistant Staphylococcus aureus SR-3637 clinical isolate after 20 hrs by two fold microdilution broth method; assay type: functional; details: SR3637, 20 h
Outline: (§2)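 NCCLS broth microdilution in cation-adjusted Mueller-Hinton broth. Serial 2-fold compound dilutions, inoculum 5×10⁴ CFU per well in 0.1 mL. Plates incubated at 35 °C for 20 h, then MIC (μg/mL) scored. Strains are clinical isolates from Japanese hospitals: MRSA SR3637, VanA E. faecalis SR7914, VanA E. faecium SR7917.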

[5] = tested on: Enterococcus faecium; assay: Antibacterial activity against vancomycin-resistant Enterococcus faecium SR-7917 clinical isolate after 20 hrs by two fold microdilution broth method; assay type: functional; details: SR7917, 20 h; outline: as §2
[6] = tested on: Enterococcus faecalis; assay: Antibacterial activity against Enterococcus faecalis ATCC 29212 after 20 hrs by two fold microdilution broth method; assay type: functional; details: ATCC 29212, 20 h; outline: as §1
[7] = tested on: Enterococcus faecalis; assay: Antibacterial activity against vancomycin-resistant Enterococcus faecalis SR-7914 clinical isolate after 20 hrs by two fold microdilution broth method; assay type: functional; details: SR7914, 20 h; outline: as §2

| SMILES | MIC [1] [µg/mL] | MIC [2] [µg/mL] | IC50 [3] [µM] | MIC [4] [µg/mL] | MIC [5] [µg/mL] | MIC [6] [µg/mL] | MIC [7] [µg/mL] |
| --- | --- | --- | --- | --- | --- | --- | --- |
| CCCCCCCCc1ccc(NC(=O)[C@@H](N)[C@H](O[C@@H]2O[C@H](CN)[C@@H](O)[C@H]2O)[C@H]2O[C@@H](n3ccc(=O)[nH]c3=O)[C@H](O)[C@@H]2O)cc1.O=C(O)C(F)(F)F | 64 | 32 | 46 | 64 | 32 | 16 | 64 |
| CCCCCCCCCCCCNC(=O)[C@@H](N)[C@H](O[C@@H]1O[C@H](CN)[C@@H](O)[C@H]1O)[C@H]1O[C@@H](n2ccc(=O)[nH]c2=O)[C@H](O)[C@@H]1O.O=C(O)C(F)(F)F | 64 | 16 | 18 | 64 | 16 | 16 | 32 |
| CCCCCCCCCCCC(=O)N[C@H](C(=O)O)[C@H](O[C@@H]1O[C@H](CN)[C@@H](O)[C@H]1O)[C@H]1O[C@@H](n2ccc(=O)[nH]c2=O)[C@H](O)[C@@H]1O.O=C(O)C(F)(F)F | > 64 | > 64 | 63 | > 64 | > 64 | > 64 | > 64 |
| CCCCCCCCc1ccc(C(=O)N[C@H](C(=O)O)[C@H](O[C@@H]2O[C@H](CN)[C@@H](O)[C@H]2O)[C@H]2O[C@@H](n3ccc(=O)[nH]c3=O)[C@H](O)[C@@H]2O)cc1.O=C(O)C(F)(F)F | > 64 | > 64 | 256 | > 64 | > 64 | 64 | > 64 |
| CCCCCCCCCCCCNC(=O)N[C@H](C(=O)O)[C@H](O[C@@H]1O[C@H](CN)[C@@H](O)[C@H]1O)[C@H]1O[C@@H](n2ccc(=O)[nH]c2=O)[C@H](O)[C@@H]1O.O=C(O)C(F)(F)F | > 64 | > 64 | 36 | > 64 | > 64 | 64 | 64 |
| CCCCCCCCc1ccc(NC(=O)N[C@H](C(=O)O)[C@H](O[C@@H]2O[C@H](CN)[C@@H](O)[C@H]2O)[C@@H]2O[C@@H](n3ccc(=O)[nH]c3=O)[C@H](O)[C@@H]2O)cc1.O=C(O)C(F)(F)F | > 64 | > 64 | 75 | > 64 | > 64 | 64 | 64 |
| CCCCCCCCCCCCCCCC(=O)N1[C@H](C(=O)O)[C@@H]([C@H]2O[C@@H](n3ccc(=O)[nH]c3=O)[C@H](O)[C@@H]2O)O[C@@H]1CN | > 64 | > 64 | 740 | > 64 | > 64 | > 64 | > 64 |
| CCCCCCCCCCCCCCCC(=O)N1[C@H](C(=O)O)[C@@H]([C@H]2O[C@@H](n3ccc(=O)[nH]c3=O)[C@H](O)[C@@H]2O)O[C@@H]1CCN | > 64 | > 64 | 451 | > 64 | > 64 | > 64 | > 64 |
| CCCCCCCCCCCCCCCC(=O)N1[C@H](C(=O)O)[C@@H]([C@H]2O[C@@H](n3ccc(=O)[nH]c3=O)[C@H](O)[C@@H]2O)O[C@@H]1CCCN | > 64 | > 64 | 360 | > 64 | > 64 | > 64 | > 64 |
| CCCCCCCCCCCCCCCC(=O)N1[C@H](C(=O)OC)[C@@H]([C@H]2O[C@@H](n3ccc(=O)[nH]c3=O)[C@H](O)[C@@H]2O)O[C@@H]1CN.Cl | > 64 | 32 | 980 | 13 | 16 | 32 | 64 |
| CCCCCCCCCCCCCCCC(=O)N1[C@H](C(=O)OC)[C@@H]([C@H]2O[C@@H](n3ccc(=O)[nH]c3=O)[C@H](O)[C@@H]2O)O[C@@H]1CCN.Cl | 8 | 4 | 920 | 8 | 8 | 8 | 16 |
| CCCCCCCCCCCCCCCC(=O)N1[C@H](C(=O)OC)[C@@H]([C@H]2O[C@@H](n3ccc(=O)[nH]c3=O)[C@H](O)[C@@H]2O)O[C@@H]1CCCN.Cl | 8 | 8 | 1200 | 8 | 4 | 8 | 16 |
| CCCCCCCCCCCCCCCC(=O)N1[C@H](C(=O)OC(C)(C)C)[C@@H]([C@H]2O[C@@H](n3ccc(=O)[nH]c3=O)[C@H](O)[C@@H]2O)O[C@@H]1CN | 8 (≈ 12.3 µM) | 4 (≈ 6.13 µM) | – | 16 (≈ 24.5 µM) | 4 (≈ 6.13 µM) | 4 (≈ 6.13 µM) | 2 (≈ 3.06 µM) |
| CCCCCCCCCCCCCCCC(=O)N1[C@H](C(=O)OC(C)(C)C)[C@@H]([C@H]2O[C@@H](n3ccc(=O)[nH]c3=O)[C@H](O)[C@@H]2O)O[C@@H]1CCN | 8 (≈ 12 µM) | 2 (≈ 3 µM) | – | 16 (≈ 24 µM) | 8 (≈ 12 µM) | 2 (≈ 3 µM) | 2 (≈ 3 µM) |
| CCCCCCCCCCCCCCCCNC(=O)[C@@H]1[C@@H]([C@H]2O[C@@H](n3ccc(=O)[nH]c3=O)[C@H](O)[C@@H]2O)O[C@H](CN)N1C(C)=O.Cl | 16 | 16 | – | 32 | 16 | 32 | 16 |
| CCCCCCCCCCCCCCCCNC(=O)[C@@H]1[C@@H]([C@H]2O[C@@H](n3ccc(=O)[nH]c3=O)[C@H](O)[C@@H]2O)O[C@H](CCN)N1C(C)=O.Cl | 16 | 16 | – | 16 | 16 | 16 | 16 |
| CCCCCCCCCCCCCCCCNC(=O)[C@@H]1[C@@H]([C@H]2O[C@@H](n3ccc(=O)[nH]c3=O)[C@H](O)[C@@H]2O)O[C@H](CCCN)N1C(C)=O.Cl | 16 | 16 | – | 32 | 16 | 16 | 16 |
| CCCCCCCCCCCCCCCC(=O)N1[C@H](C(=O)OC)[C@@H]([C@H]2O[C@@H](n3ccc(=O)[nH]c3=O)[C@H](O)[C@@H]2O)O[C@@H]1CCN=[N+]=[N-] | > 64 | 64 (≈ 98.3 µM) | – | > 64 | 64 (≈ 98.3 µM) | 16 (≈ 24.6 µM) | > 64 |
| CCCCCCCCCCCCCCCC(=O)N1[C@H](C(=O)OC)[C@@H]([C@H]2O[C@@H](n3ccc(=O)[nH]c3=O)[C@H](O)[C@@H]2O)O[C@@H]1CCCN=[N+]=[N-] | > 64 | > 64 | – | > 64 | 64 (≈ 96.3 µM) | 32 (≈ 48.1 µM) | > 64 |
| CCCCCCCCCCCCCCCC(=O)O[C@H]1CN[C@@H]([C@H](O[C@@H]2O[C@H](CN)[C@@H](O)[C@H]2O)[C@H]2O[C@@H](n3ccc(=O)[nH]c3=O)[C@H](O)[C@@H]2O)C(=O)N(C)[C@@H]1C(=O)O [DESMETHYLPALMITOYLCAPRAZOL] | 0.5 (≈ 0.625 µM) | 1 (≈ 1.25 µM) | – | 0.5 (≈ 0.625 µM) | 1 (≈ 1.25 µM) | 0.5 (≈ 0.625 µM) | 2 (≈ 2.5 µM) |
| CN[C@H](CC(C)C)C(=O)N[C@H]1C(=O)N[C@@H](CC(N)=O)C(=O)N[C@H]2C(=O)N[C@H]3C(=O)N[C@H](C(=O)N[C@H](C(=O)O)c4cc(O)cc(O)c4-c4cc3ccc4O)[C@H](O)c3ccc(c(Cl)c3)Oc3cc2cc(c3O[C@@H]2O[C@H](CO)[C@@H](O)[C@H](O)[C@H]2O[C@H]2C[C@](C)(N)[C@H](O)[C@H](C)O2)Oc2ccc(cc2Cl)[C@H]1O [VANCOMYCIN] | – | > 64 | – | – | > 64 | 1 (≈ 0.69 µM) | > 64 |
